In ChEMBL document CHEMBL1795269, “Novel (E)-5-styryl-2,2'-bithiophene derivatives as ligands for β-amyloid plaques” (Eur J Med Chem, 2011):
Each block holds one molecule with its values, some of them ahead of it.

Key:
[1] = Displacement of [125I]-TZDM from amyloid beta 1 to 42 after 2 hrs by gamma counting
Summary of the method: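 Aβ1-42 aggregated at 0.25 mg/mL in pH 7.4 buffer (10 mM sodium phosphate, 1 mM EDTA), 37 °C for 42 h with shaking. Fibrils (28 nM final) mixed with [125I]TZDM and inhibitor (10^-5 to 10^-10 M in EtOH) in PBS (0.2 M, pH 7.4). Incubated 2 h at 37 °C; nonspecific binding taken with 100 nM TZDM. Bound and free separated by vacuum filtration through glass fibre filters, washed with cold PBS containing 10% ethanol, then counted; Ki reported.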

[2] = test system: Muscle tissue; test: Biodistribution in Kunming mouse muscle at 1 uCi, iv after 30 mins by gamma counting; assay type: ADME, organism-based; conditions: in vivo, 0.5 h
Summary of the method: (§1)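 Female normal KunMing mice, about 20 g. [125I]-labelled tracer (1 μCi) in 100 μL saline injected into the tail vein. Mice killed at set times after injection; organs removed, weighed and counted in a gamma counter. %ID/g of wet tissue calculated against diluted aliquots of the injected dose.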

[3] = test system: Kidney; test: Biodistribution in Kunming mouse kidney at 1 uCi, iv after 30 mins by gamma counting; assay type: ADME, organism-based; conditions: in vivo, 0.5 h; summary of the method: as §1
[4] = test system: Blood; test: Biodistribution in Kunming mouse blood at 1 uCi, iv after 60 mins by gamma counting; assay type: ADME, organism-based; conditions: in vivo, 1 h; summary of the method: as §1
[5] = test system: Lung; test: Biodistribution in Kunming mouse lung at 1 uCi, iv after 15 mins by gamma counting; assay type: ADME, organism-based; conditions: in vivo, 0.25 h; summary of the method: as §1
[6] = test system: Spleen; test: Biodistribution in Kunming mouse spleen at 1 uCi, iv after 15 mins by gamma counting; assay type: ADME, organism-based; conditions: in vivo, 0.25 h; summary of the method: as §1
[7] = test system: Heart; test: Biodistribution in Kunming mouse heart at 1 uCi, iv after 60 mins by gamma counting; assay type: ADME, organism-based; conditions: in vivo, 1 h; summary of the method: as §1
[8] = test system: Spleen; test: Biodistribution in Kunming mouse spleen at 1 uCi, iv after 2 mins by gamma counting; assay type: ADME, organism-based; conditions: in vivo; summary of the method: as §1
[9] = test system: Brain; test: Biodistribution in Kunming mouse brain at 1 uCi, iv after 120 mins by gamma counting; assay type: ADME, organism-based; conditions: in vivo, 2 h; summary of the method: as §1
[10] = test system: Liver; test: Biodistribution in Kunming mouse liver at 1 uCi, iv after 15 mins by gamma counting; assay type: ADME, organism-based; conditions: in vivo, 0.25 h; summary of the method: as §1
[11] = test system: Spleen; test: Biodistribution in Kunming mouse spleen at 1 uCi, iv after 120 mins by gamma counting; assay type: ADME, organism-based; conditions: in vivo, 2 h; summary of the method: as §1
[12] = test system: Brain; test: Biodistribution in Kunming mouse brain at 1 uCi, iv after 60 mins by gamma counting; assay type: ADME, organism-based; conditions: in vivo, 1 h; summary of the method: as §1
[13] = test system: Blood; test: Biodistribution in Kunming mouse blood at 1 uCi, iv after 2 mins by gamma counting; assay type: ADME, organism-based; conditions: in vivo; summary of the method: as §1
[14] = test system: Heart; test: Biodistribution in Kunming mouse heart at 1 uCi, iv after 2 mins by gamma counting; assay type: ADME, organism-based; conditions: in vivo; summary of the method: as §1
[15] = test system: Blood; test: Biodistribution in Kunming mouse blood at 1 uCi, iv after 30 mins by gamma counting; assay type: ADME, organism-based; conditions: in vivo, 0.5 h; summary of the method: as §1
[16] = test system: Kidney; test: Biodistribution in Kunming mouse kidney at 1 uCi, iv after 60 mins by gamma counting; assay type: ADME, organism-based; conditions: in vivo, 1 h; summary of the method: as §1
[17] = test system: Stomach; test: Biodistribution in Kunming mouse stomach assessed per organ at 1 uCi, iv after 60 mins by gamma counting; assay type: ADME, organism-based; conditions: in vivo, 1 h
[18] = test system: Liver; test: Biodistribution in Kunming mouse liver at 1 uCi, iv after 2 mins by gamma counting; assay type: ADME, organism-based; conditions: in vivo; summary of the method: as §1
[19] = test system: Muscle tissue; test: Biodistribution in Kunming mouse muscle at 1 uCi, iv after 15 mins by gamma counting; assay type: ADME, organism-based; conditions: in vivo, 0.25 h; summary of the method: as §1
[20] = test system: Lung; test: Biodistribution in Kunming mouse lung at 1 uCi, iv after 120 mins by gamma counting; assay type: ADME, organism-based; conditions: in vivo, 2 h; summary of the method: as §1
[21] = test system: Brain; test: Biodistribution in Kunming mouse brain at 1 uCi, iv after 30 mins by gamma counting; assay type: ADME, organism-based; conditions: in vivo, 0.5 h; summary of the method: as §1
[22] = Octanol-phosphate buffer partition coefficient, log D of the compound at pH 7.4; assay type: physicochemical
Summary of the method: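 Radiotracer added to premixed n-octanol (3 g) and PBS (0.05 M, pH 7.4; 3 g), and partitioned between the two phases.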

[23] = test system: Muscle tissue; test: Biodistribution in Kunming mouse muscle at 1 uCi, iv after 120 mins by gamma counting; assay type: ADME, organism-based; conditions: in vivo, 2 h; summary of the method: as §1
[24] = test system: Heart; test: Biodistribution in Kunming mouse heart at 1 uCi, iv after 120 mins by gamma counting; assay type: ADME, organism-based; conditions: in vivo, 2 h; summary of the method: as §1
[25] = test system: Lung; test: Biodistribution in Kunming mouse lung at 1 uCi, iv after 60 mins by gamma counting; assay type: ADME, organism-based; conditions: in vivo, 1 h; summary of the method: as §1
[26] = test system: Stomach; test: Biodistribution in Kunming mouse stomach assessed per organ at 1 uCi, iv after 2 mins by gamma counting; assay type: ADME, organism-based; conditions: in vivo; summary of the method: as §1
[27] = test system: Stomach; test: Biodistribution in Kunming mouse stomach assessed per organ at 1 uCi, iv after 30 mins by gamma counting; assay type: ADME, organism-based; conditions: in vivo, 0.5 h; summary of the method: as §1
[28] = test system: Heart; test: Biodistribution in Kunming mouse heart at 1 uCi, iv after 15 mins by gamma counting; assay type: ADME, organism-based; conditions: in vivo, 0.25 h; summary of the method: as §1
[29] = test system: Spleen; test: Biodistribution in Kunming mouse spleen at 1 uCi, iv after 60 mins by gamma counting; assay type: ADME, organism-based; conditions: in vivo, 1 h; summary of the method: as §1
[30] = test system: Heart; test: Biodistribution in Kunming mouse heart at 1 uCi, iv after 30 mins by gamma counting; assay type: ADME, organism-based; conditions: in vivo, 0.5 h; summary of the method: as §1
[31] = test system: Stomach; test: Biodistribution in Kunming mouse stomach assessed per organ at 1 uCi, iv after 15 mins by gamma counting; assay type: ADME, organism-based; conditions: in vivo, 0.25 h; summary of the method: as §1
[32] = test system: Brain; test: Biodistribution in Kunming mouse brain at 1 uCi, iv after 2 mins by gamma counting; assay type: ADME, organism-based; conditions: in vivo; summary of the method: as §1
[33] = test system: Kidney; test: Biodistribution in Kunming mouse kidney at 1 uCi, iv after 15 mins by gamma counting; assay type: ADME, organism-based; conditions: in vivo, 0.25 h; summary of the method: as §1
[34] = test system: Spleen; test: Biodistribution in Kunming mouse spleen at 1 uCi, iv after 30 mins by gamma counting; assay type: ADME, organism-based; conditions: in vivo, 0.5 h; summary of the method: as §1
[35] = test system: Brain; test: Biodistribution in Kunming mouse brain at 1 uCi, iv after 15 mins by gamma counting; assay type: ADME, organism-based; conditions: in vivo, 0.25 h; summary of the method: as §1
[36] = test system: Kidney; test: Biodistribution in Kunming mouse kidney at 1 uCi, iv after 2 mins by gamma counting; assay type: ADME, organism-based; conditions: in vivo; summary of the method: as §1
[37] = test system: Stomach; test: Biodistribution in Kunming mouse stomach assessed per organ at 1 uCi, iv after 120 mins by gamma counting; assay type: ADME, organism-based; conditions: in vivo, 2 h; summary of the method: as §1
[38] = test system: Blood; test: Biodistribution in Kunming mouse blood at 1 uCi, iv after 15 mins by gamma counting; assay type: ADME, organism-based; conditions: in vivo, 0.25 h; summary of the method: as §1
[39] = test system: Liver; test: Biodistribution in Kunming mouse liver at 1 uCi, iv after 120 mins by gamma counting; assay type: ADME, organism-based; conditions: in vivo, 2 h; summary of the method: as §1
[40] = test system: Muscle tissue; test: Biodistribution in Kunming mouse muscle at 1 uCi, iv after 60 mins by gamma counting; assay type: ADME, organism-based; conditions: in vivo, 1 h; summary of the method: as §1
[41] = test system: Lung; test: Biodistribution in Kunming mouse lung at 1 uCi, iv after 30 mins by gamma counting; assay type: ADME, organism-based; conditions: in vivo, 0.5 h; summary of the method: as §1
[42] = test system: Liver; test: Biodistribution in Kunming mouse liver at 1 uCi, iv after 60 mins by gamma counting; assay type: ADME, organism-based; conditions: in vivo, 1 h; summary of the method: as §1
[43] = test system: Liver; test: Biodistribution in Kunming mouse liver at 1 uCi, iv after 30 mins by gamma counting; assay type: ADME, organism-based; conditions: in vivo, 0.5 h; summary of the method: as §1
[44] = test system: Lung; test: Biodistribution in Kunming mouse lung at 1 uCi, iv after 2 mins by gamma counting; assay type: ADME, organism-based; conditions: in vivo; summary of the method: as §1
[45] = test system: Blood; test: Biodistribution in Kunming mouse blood at 1 uCi, iv after 120 mins by gamma counting; assay type: ADME, organism-based; conditions: in vivo, 2 h; summary of the method: as §1
[46] = test system: Muscle tissue; test: Biodistribution in Kunming mouse muscle at 1 uCi, iv after 2 mins by gamma counting; assay type: ADME, organism-based; conditions: in vivo; summary of the method: as §1
[47] = test system: Kidney; test: Biodistribution in Kunming mouse kidney at 1 uCi, iv after 120 mins by gamma counting; assay type: ADME, organism-based; conditions: in vivo, 2 h; summary of the method: as §1

- Ki [1]: 1.02 nM
- inhibition [1]: Dose-dependent effect
SMILES: Clc1ccc(/C=C/c2ccc(-c3ccc(Br)s3)s2)cc1

- Ki [1]: 0.95 nM
- inhibition [1]: Dose-dependent effect
SMILES: CC(C)(C)c1ccc(/C=C/c2ccc(-c3ccc(Br)s3)s2)cc1

- Drug uptake [2]: 1.25 % ID/g
- Drug uptake [3]: 4.56 % ID/g
- Drug uptake [4]: 1.29 % ID/g
- Drug uptake [5]: 18.99 % ID/g
- Drug uptake [6]: 12.61 % ID/g
- Drug uptake [7]: 2.09 % ID/g
- Drug uptake [8]: 11.46 % ID/g
- Drug uptake [9]: 0.55 % ID/g
- Drug uptake [10]: 40.18 % ID/g
- Drug uptake [11]: 21.98 % ID/g
- Drug uptake [12]: 0.47 % ID/g
- Drug uptake [13]: 12.1 % ID/g
- Drug uptake [14]: 5.53 % ID/g
- Drug uptake [15]: 1.16 % ID/g
- Drug uptake [16]: 4.91 % ID/g
- Drug uptake [17]: 4.28 %ID
- Drug uptake [18]: 47.12 % ID/g
- Drug uptake [19]: 0.97 % ID/g
- Drug uptake [20]: 6.29 % ID/g
- Drug uptake [21]: 0.41 % ID/g
- logD [22]: 3.31
- Drug uptake [23]: 0.76 % ID/g
- Drug uptake [24]: 3.39 % ID/g
- Drug uptake [25]: 12.99 % ID/g
- Drug uptake [26]: 0.61 %ID
- Drug uptake [27]: 3.25 %ID
- Drug uptake [28]: 3.37 % ID/g
- Drug uptake [29]: 14.58 % ID/g
- Drug uptake [30]: 3.35 % ID/g
- Drug uptake [31]: 1.48 %ID
- Drug uptake [32]: 2.11 % ID/g
- Drug uptake [33]: 4.37 % ID/g
- Drug uptake [34]: 14.82 % ID/g
- Drug uptake [35]: 0.42 % ID/g
- Drug uptake [36]: 4.69 % ID/g
- Drug uptake [37]: 3.36 %ID
- Drug uptake [38]: 1.38 % ID/g
- Drug uptake [39]: 45.74 % ID/g
- Drug uptake [40]: 0.93 % ID/g
- Drug uptake [41]: 15.69 % ID/g
- Drug uptake [42]: 47.7 % ID/g
- Drug uptake [43]: 42.17 % ID/g
- Drug uptake [44]: 20.89 % ID/g
- Drug uptake [45]: 1.76 % ID/g
- Drug uptake [46]: 0.85 % ID/g
- Drug uptake [47]: 6.35 % ID/g
SMILES: [125I]c1ccc(/C=C/c2ccc(-c3cccs3)s2)cc1

- Ki [1]: 1.15 nM
- inhibition [1]: Dose-dependent effect
SMILES: Cc1ccc(/C=C/c2ccc(-c3cccs3)s2)cc1

- Ki [1]: 0.8 nM
- inhibition [1]: Dose-dependent effect
SMILES: Cc1ccc(/C=C/c2ccc(-c3ccc(I)s3)s2)cc1

- Ki [1]: 41 nM
- inhibition [1]: Dose-dependent effect
SMILES: Nc1ccc(/C=C/c2ccc(-c3cccs3)s2)cc1

- Ki [1]: 0.81 nM
- inhibition [1]: Dose-dependent effect
SMILES: Fc1ccc(/C=C/c2ccc(-c3ccc(Br)s3)s2)cc1
